Assay [1] concerns Rattus norvegicus. Nature of the assay: Effective dose for antiimplantation activity in male albino rats at 2 mg/Kg;IN-Inactive. In kind it is functional, organism-based. Particulars: in the assay text read “female” for “male”. An outline of the steps:
(§1)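 Colony-bred adult female albino rats (150-170 g) mated with fertile coeval males; suspension in gum acacia given orally on days 1-7 postcoitum; positive only when implants were wholly absent from both uterine horns.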

In assay [2] the target is T1, Estrogen receptor (Rattus norvegicus) (UniProt P06211+Q62986). Nature of the assay: Relative binding affinity for uterine cytosol 17-beta-estradiol receptor from immature rats; N-Nil. In kind it is protein assay. The procedure, abridged:
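Competitive binding against 17β-estradiol for uterine cytosol receptor from immature Charles Foster rats aged 21-25 days; dextran-coated charcoal removes unbound steroid; expressed as relative binding affinity.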

The species entered for assay [3] is Rattus norvegicus. Nature of the assay: Effective dose for antiimplantation activity in male albino rats. In kind it is functional. The settings on record: in the assay text read “female” for “male”. The procedure, abridged: as §1
Assay [4] deals with T1, Estrogen receptor (Rattus norvegicus).
For assay [5], the species on record is Rattus norvegicus. Description: Effective dose for anti-implantation activity in male albino rats; Nil. In kind it is functional, organism-based. Particulars: in the assay text read “female” for “male”. An outline of the steps: as §1
For assay [6], the system named is Rattus norvegicus. Description: Effective dose for anti-implantation activity in female albino rats at 10 mg/kg; IN-Inactive.
The target in assay [7] is T1, Estrogen receptor (Rattus norvegicus). Nature of the assay: Effect on uterine weight gain in immature rats by subcutaneous dose; N-Nil. In kind it is functional. The procedure, abridged:
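Immature rats (25-30 g); dosed subcutaneously once daily for 3 days in 0.2 mL saline/propylene glycol (1:1, v/v); estrogenicity read as uterine weight gain.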

The subject of assay [8] is Rattus norvegicus. Nature of the assay: Effective dose for anti-implantation activity in female albino rats at 10 mg/kg; A-Active.

Activity calls are given as the source filed them. No cut-off for these calls is given here.

`COc1ccc2c(c1)OC(C)(C)C(c1ccc(OCCN3CCCC3)cc1)=C2c1ccccc1`: the ED100 entry in the assay with Rattus norvegicus [1] was “inactive”. In addition, in assay [2], the “relative binding affinity (RBA)” value was “inactive”.
For the molecule `COc1ccc2c(c1)OC(C)(C)C(c1ccccc1)=C2c1cccc(OCCN2CCCC2)c1.Cl`, in the assay listed under Rattus norvegicus [3], the ED100 was determined as 1 mg/kg/day.
Consider `COc1ccc2c(c1)OC(C)(C)C(c1ccccc1)C2c1cccc(OCCN2CCCC2)c1` (stereo in doubt; 22), for which the ED100 result in the assay with Rattus norvegicus [1] is “inactive”.
On to `COc1ccc2c(c1)OC(C)(C)C(c1ccccc1)C2c1ccc(OCCN2CCCC2)cc1` (stereo in doubt; 1), for which the Estrogenic effect in assay [4] was found to be 0.56.
For `COc1ccc2c(c1)OC(C)(C)C(c1ccc(O)cc1)C2c1ccccc1` (stereo in doubt; 33), the ED100 in the assay filed under Rattus norvegicus [3] is 1 mg/kg/day.
In assay [4], `COc1ccc2c(c1)OC(C)(C)C(c1ccccc1)C2c1ccc(O)cc1` (centres undefined) displayed an Estrogenic effect of 0.2. The ED100 result in the assay listed under Rattus norvegicus [5] is “inactive”.
In the assay listed under Rattus norvegicus [3], `COc1ccc2c(c1)OC(C)(C)C(c1ccccc1)=C2c1ccc(OCCN2CCCC2)cc1` had an ED100 of 5 mg/kg/day.
Regarding `COc1ccc2c(c1)OC(C)(C)C(c1ccccc1)=C2c1ccccc1OCCN1CCCC1`, the “relative binding affinity (RBA)” value in assay [2] was “inactive”. Moreover, in the assay on Rattus norvegicus [6], the ED100 entry was “inactive”.
`COc1ccc2c(c1)OC(C)(C)C(c1ccccc1)C2c1ccc(OCCN2CCCC2)cc1` (stereo in doubt; 1) [ORMELOXIFENE] showed an ED100 in the assay listed under Rattus norvegicus [3] of 0.25 mg/kg/day.
In the case of `COc1ccc2c(c1)OC(C)(C)C(c1ccccc1)C2c1ccc(OCCN2CCCC2)cc1` (stereo in doubt; 2), in assay [7], the Estrogenic effect entry was “inactive”.
Take `COc1ccc2c(c1)OC(C)(C)C(c1ccccc1)C2c1ccc(OCCN(C)C)cc1.Cl` (centres undefined): the ED100 in the assay filed under Rattus norvegicus [3] turned out to be 2 mg/kg/day.
Still for that read-out and setting: the figure for `COc1ccc2c(c1)OC(C)(C)C(c1ccccc1)C2c1ccc(OCCN2CCCC2)cc1` (stereo in doubt; 2) [ORMELOXIFENE] is 50 mg/kg/day.
`COc1ccc2c(c1)OC(C)(C)C(c1ccccc1)C2c1cccc(OCCN2CCCC2)c1` (stereo in doubt; 11): the ED100 entry in the assay with Rattus norvegicus [1] is “inactive”.
Take `COc1ccc2c(c1)OC(C)(C)C(c1ccc(OCCN3CCCC3)cc1)C2c1ccccc1` (centres undefined): the ED100 in the assay filed under Rattus norvegicus [3] came out at 2 mg/kg/day. In the assay with Rattus norvegicus [1], the ED100 result is “inactive”. For the same molecule, in assay [2], the “relative binding affinity (RBA)” value is “inactive”. The molecule further had an Estrogenic effect in assay [4] of 2.2.
For the molecule `COc1ccc2c(c1)OC(C)(C)C(c1ccccc1)C2c1ccccc1OCCN1CCCC1` (centres undefined), the ED100 entry with Rattus norvegicus [1] was “inactive”. In assay [2], the “relative binding affinity (RBA)” value was “inactive”.
Take `CCN(CC)CCOc1ccc(C2c3ccc(OC)cc3OC(C)(C)C2c2ccccc2)cc1.Cl` (centres undefined): in the assay filed under Rattus norvegicus [3], the ED100 was 0.3 mg/kg/day.
Regarding `CC1(C)Oc2cc(O)ccc2C(c2ccc(OCCN3CCCC3)cc2)C1c1ccccc1` (centres undefined), the ED100 in the assay listed under Rattus norvegicus [3] turned out to be 0.25 mg/kg/day. This molecule showed an Estrogenic effect in assay [4] of 11.8.
Turning to `COc1ccc2c(c1)OC(C)(C)C(c1ccc(O)cc1)=C2c1ccccc1`, the ED100 entry in the assay on Rattus norvegicus [1] was “inactive”. Moreover, the ED100 result in the assay on Rattus norvegicus [8] was “Active”.
For `COc1ccc2c(c1)OC(C)(C)C(c1ccccc1)C2c1ccc(OCCCN2CCCC2)cc1.Cl` (centres undefined), in the assay listed under Rattus norvegicus [3], the ED100 turned out to be 0.3 mg/kg/day.
As to `COc1ccc2c(c1)OC(C)(C)C(c1ccc(O)cc1)C2c1ccccc1` (stereo in doubt; 31), in the assay with Rattus norvegicus [6], the ED100 entry is “inactive”.
